Most compounds without a hit are left out; they make up all but 4.1% or so of the library.
MC4R ag barr = human MC4R agonism via beta-arrestin; hit rate 0.98% among 360,000; P32245; activation, % at 8.9 µM; U2OS MC4R beta-arrestin complementation, luminescence; percent of melanotan II response, DMSO zero;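 active means activation above a per-plate cutoff, the mean activation of sample wells on that plate plus 3 SD, cut at about 8% in these data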
SMARCA2 act = increases SMARCA2 function in MMTV reporter cells | MG213 cells, MMTV-luciferase reporter, dexamethasone, overnight | activation, % at 9.1 µM | hit rate 1% among 370,000; in the data active means activation above about 7.8%;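 further: 0% = vehicle wells and 100% = reference activator wells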
ATG4B inh = inhibitors of human ATG4B cysteine protease; Q9Y4P1; ATG4B cleavage of LC3-PLA2, NBD-HPC fluorescence, 1 h; inhibition, % at 8.33 µM; hit rate 0.51% among 340,000; AID 504462; in the data active means inhibition above about 40%
Target sequence (Q9Y4P1 whole entry, looked up): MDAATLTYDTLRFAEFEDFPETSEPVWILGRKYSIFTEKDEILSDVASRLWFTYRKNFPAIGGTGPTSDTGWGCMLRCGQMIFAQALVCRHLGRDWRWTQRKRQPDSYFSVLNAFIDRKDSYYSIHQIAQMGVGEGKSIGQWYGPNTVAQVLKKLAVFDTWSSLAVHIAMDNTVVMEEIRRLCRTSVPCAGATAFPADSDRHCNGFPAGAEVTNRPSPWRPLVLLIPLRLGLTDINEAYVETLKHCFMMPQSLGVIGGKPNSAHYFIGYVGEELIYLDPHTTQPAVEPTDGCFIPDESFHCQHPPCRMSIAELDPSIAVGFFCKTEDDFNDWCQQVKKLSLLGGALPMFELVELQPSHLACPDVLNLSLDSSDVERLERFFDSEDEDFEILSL
MC4R antagonist = antagonists of human melanocortin 4 receptor (MC4R) | P32245 | hit rate 0.48% among 360,000 | MC4R-expressing cells, MTII-stimulated cAMP, LANCE TR-FRET | inhibition, % at 6.5 µM;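 active means inhibition above its plate's cutoff, the mean of tested wells on that plate plus 3 SD, cut at about 29% in these data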;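 further: 0% = Melanotan II alone and 100% = Melanotan II plus saturating MCL0020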
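system = U2OS cells with stable human MC4R expression | also added = Melanotan II challenge after compound preincubation | dosing = one concentration, 6.5 µM nominal | incubation = compound 30 min, challenge 1 h, detection 1 h | measured by = TR-FRET with Eu-cAMP and labeled anti-cAMP, 671 nm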
MPTP block = blocks calcium-induced mitochondrial swelling. hit rate 1.4% among 360,000. inhibition, % at 10 µM. AID 602449. isolated mouse mitochondria, Ca2+ swelling absorbance, 30 min;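 active means inhibition of 50% or more, scaled per plate between neutral and stimulator controls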;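 further: 0% = DMSO wells given calcium and 100% = 1 mM EGTA wells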
MPTP counter = Rhodamine 123 counter-screen of mitochondrial pore hits; shares compounds with MPTP block; isolated mitochondria, membrane potential, Rhodamine 123 fluorescence; inhibition, % at 10 µM; hit rate 78% among 5,000; in the data active means inhibition above about 22%;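 further: 0% = DMSO vehicle and 100% = positive control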
MPTP abs DR = MPTP inhibition, dose response swelling confirmation; shares compounds with MPTP block; isolated mitochondria swelling, absorbance; IC50, µM; hit rate 58% among 780; AID 651561; in the data active means IC50 below about 20 µM
MPTP counter DR = counter-screen for mitochondrial permeability transition pore inhibitors, dose response. isolated mitochondria counterscreen, fluorescence read-out. hit rate 49% among 780. shares compounds with MPTP block. IC50, µM; in the data active means IC50 below about 80 µM
* = called active by the depositor.

COc1ccc(CC(=O)N2CCN(C(=O)c3ccc4nc(C)n(C5CCCC5)c4c3)CC2)cc1 was read as SMARCA2 act -2.
`O=C(Nc1ccc(F)cc1)C(Sc1nc2ccccc2[nH]1)c1ccccc1` (stereo unspecified) gave MC4R ag barr 6, SMARCA2 act 1, ATG4B inh -8, MC4R antagonist 4, MPTP block 97* and MPTP counter 87*.
For O=C(Nc1ccc(S(=O)(=O)N2CCN(Cc3ccccc3)CC2)cc1)c1cnccn1 the results were MC4R ag barr 0, SMARCA2 act -5, ATG4B inh -3, MC4R antagonist 2, MPTP block 73* and MPTP counter 42*.
`CC(C)Cn1c(N)c(C(=O)COC(=O)CC23CC4CC(CC(C4)C2)C3)c(=O)n(C)c1=O` gave MC4R ag barr 2, SMARCA2 act -3, ATG4B inh -9, MC4R antagonist 3, MPTP block 81* and MPTP counter 116*.
For O=C(NNC(=O)c1ccncc1)Nc1ccc(Br)cc1 the results were MC4R ag barr 0, SMARCA2 act -4, ATG4B inh -3, MC4R antagonist 6, MPTP block 87* and MPTP counter 102*.
CC(C)(C)c1ccc(-c2nnc(SCCC#N)n2C2CCCC2)cc1 was read as MC4R ag barr 1, SMARCA2 act -3, ATG4B inh -7, MC4R antagonist 18, MPTP block 69*, MPTP counter 15, MPTP abs DR inactive and MPTP counter DR 23*.
O=S(=O)(Nc1ncccn1)c1ccc(NC(=S)Nc2ccc(Cl)cc2)cc1 was read as MC4R ag barr 0, SMARCA2 act 4, ATG4B inh -1, MC4R antagonist 4, MPTP block 98* and MPTP counter 96*.
Screening CCCOc1ccc(C2C3=C(Nc4nc(N)[nH]c(=O)c42)c2ccccc2C3=O)cc1 (stereo unspecified) returned MC4R ag barr -1, SMARCA2 act -4, ATG4B inh 3, MC4R antagonist 27 and MPTP block 1.
O=C(Nc1ccc([N+](=O)[O-])cc1)N1CCCCC1 was read as MC4R ag barr -1, SMARCA2 act -2, ATG4B inh 5, MC4R antagonist -5, MPTP block 94* and MPTP counter 93*.
`COc1c(C(O)CC(C)C)ccc2c1C(=O)OCc1cc(C)cc(O)c1O2` (stereo unspecified) gave MC4R ag barr -2, SMARCA2 act -2, ATG4B inh -24, MC4R antagonist 11 and MPTP block 1.
CCc1c(C(=O)Nc2ccc(OC)c(Cl)c2)[nH]c(C)c1C(C)=O was read as MC4R ag barr -2, SMARCA2 act -5, ATG4B inh -4, MC4R antagonist 5, MPTP block 88* and MPTP counter 95*.
Screening CCN=C1SC(CC(=O)NC(C)C)C(=O)N1CC (stereo unspecified) returned MC4R ag barr 1, SMARCA2 act -1, ATG4B inh -1, MC4R antagonist 6 and MPTP block 0.
Screening Cc1ccccc1OCCCCCNCCO returned MC4R ag barr 6, SMARCA2 act -3, ATG4B inh 12, MC4R antagonist 8 and MPTP block -2.
CCCC(NCC(O)COc1ccc(-c2ccccc2)cc1)c1ccccc1 (stereo unspecified) was read as MC4R ag barr 5, SMARCA2 act -9, ATG4B inh -5, MC4R antagonist 6, MPTP block 55*, MPTP counter 5, MPTP abs DR 4* and MPTP counter DR 48*.
O=c1[nH]c(-c2ccc(F)cc2)nc2c1sc(=S)n2-c1ccccc1 was read as MC4R ag barr -3, SMARCA2 act -1, ATG4B inh -3, MC4R antagonist -2, MPTP block 56*, MPTP counter 8, MPTP abs DR inactive and MPTP counter DR <2.5*.
For CC(C)C[C@H]1COc2cccc(N3CCCC3)c2S(=O)(=O)N1C the results were SMARCA2 act -3.
`O=C(NC1CC1)c1sc2ccccc2c1Cl` gave MC4R ag barr -3, SMARCA2 act 3, ATG4B inh -8, MC4R antagonist -3 and MPTP block -3.
O=C(NC(=S)Nc1ccc(N2CCOCC2)cc1)c1cccc(Cl)c1Cl was read as MC4R ag barr 1, SMARCA2 act -3, ATG4B inh -10, MC4R antagonist -1 and MPTP block 0.
For Cc1ccccc1N(C)C(=O)Cn1nnc(-c2ccccc2F)n1 the results were SMARCA2 act -6.
O=C(CSc1ncnc2ccccc12)c1ccc2c(c1)OCCO2 was read as MC4R ag barr 0, SMARCA2 act 0, ATG4B inh 3, MC4R antagonist -2, MPTP block 58* and MPTP counter 65*.
`CCOC(=O)CNc1nnc(SCC(=O)OCC)[nH]c1=O` gave MC4R ag barr 1, SMARCA2 act 1, ATG4B inh 7, MC4R antagonist 18, MPTP block 58*, MPTP counter -4, MPTP abs DR >100 and MPTP counter DR >80.
For N#CC1=C(N)N2C(=C(C#N)C13CCCCC3)SC1CCCCC12O (stereo unspecified) the results were MC4R ag barr 7, SMARCA2 act -1, ATG4B inh -4, MC4R antagonist 14, MPTP block 66* and MPTP counter 72*.
Cc1ccc2nc(NC(=O)C3CCN(S(=O)(=O)c4cc([N+](=O)[O-])ccc4Cl)CC3)sc2c1 was read as MC4R ag barr 0, SMARCA2 act -5, ATG4B inh -2, MC4R antagonist -1, MPTP block 97* and MPTP counter 69*.
Screening CCCCNC(=O)/C=C1\Sc2ccccc2NC1=O returned MC4R ag barr -2, SMARCA2 act 0, ATG4B inh -6, MC4R antagonist 13 and MPTP block 0.
COCCCNC(=S)N1CCN(c2nc(-c3ccccc3)cs2)CC1 was read as MC4R ag barr 0, SMARCA2 act -1, ATG4B inh -2, MC4R antagonist 7 and MPTP block 2.
For Cc1[nH]n(-c2ccc(Cl)cc2)c(=O)c1/C=N/c1nnc(-c2ccccc2)s1 the results were MC4R ag barr -1, SMARCA2 act 1, ATG4B inh 9, MC4R antagonist -9, MPTP block 104* and MPTP counter 43*.
For O=C(O)CSc1nc(-c2ccccc2)c(-c2ccccc2)[nH]1 the results were MC4R ag barr 1, SMARCA2 act -2, ATG4B inh -5, MC4R antagonist 2 and MPTP block 1.

High-throughput results (PubChem BioAssay)
